In brackets after ≈: the same amount, converted by molar mass. Activity calls are given as the source filed them. No cut-off for these calls is given here.

For series [1], the system named is Mycobacterium tuberculosis. As to the kind of experiment: Antimycobacterial activity against XDR clinical isolate Mycobacterium tuberculosis PRAHA 1 assessed as inhibition of mycobacterial growth measured after 14 to 21 days of incubation by Sulas semisynthetic medium based assay. It counts as functional. The settings on record: time 14-21 day. The method in brief:
(§1)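 Clinical MDR/XDR M. tuberculosis isolates were tested by the Sula's semisynthetic medium micromethod. Compounds in DMSO at 1000 to 0.5 μmol/L, in twofold-type steps. Incubation at 37 °C, read at 14 and 21 days. MIC99 is the lowest concentration inhibiting >99% of growth. Drug resistance or susceptibility of each isolate is to amikacin, clofazimine, gentamicin, ofloxacin, streptomycin and the others listed.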

The subject of series [2] is Mycobacterium tuberculosis. As to the kind of experiment: Antitubercular activity against Mycobacterium tuberculosis CNCTC My 331/88 (H37Rv) assessed as inhibition of bacterial growth measured after 21 days of incubation by Sulas semisynthetic medium based assay. It counts as functional. The settings on record: 504 h, time 21 day. In outline:
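Micromethod MIC in Sula's semisynthetic medium. MIC is the lowest concentration inhibiting >99% of the mycobacterial population. Isoniazid was the standard drug.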

The test system of series [3] is Mycobacterium tuberculosis. The series can be described thus: Antimycobacterial activity against MDR clinical isolate Mycobacterium tuberculosis PRAHA 1 assessed as inhibition of mycobacterial growth measured after 14 to 21 days of incubation by Sulas semisynthetic medium based assay. It counts as functional. The conditions noted are these: time 14-21 day. The method in brief:
as §1

Series [4] relates to Pseudomonas aeruginosa. The series can be described thus: Antibacterial activity against multidrug-resistant Pseudomonas aeruginosa A1245 assessed as inhibition of bacterial growth incubated for 24 to 48 hrs by microdilution broth method. The settings on record: time 24-48 hrs. It counts as functional, organism-based. In outline: (§2)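 Clinical isolates, stored at −70 °C, were passaged twice on Mueller-Hinton agar. Broth microdilution in Mueller-Hinton broth, pH 7.4, with twofold serial dilutions. DMSO was at most 1% final. Inoculum 1.5 × 10⁸ CFU/mL suspension. MIC is 95% growth inhibition, read after 24 and 48 h at 36 °C.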

Series [5] concerns Mycobacterium tuberculosis. The series can be described thus: Antimycobacterial activity against XDR clinical isolate Mycobacterium tuberculosis 9449/2007 assessed as inhibition of mycobacterial growth measured after 14 to 21 days of incubation by Sulas semisynthetic medium based assay. It counts as functional. The settings on record: time 14-21 day. The method in brief: as §1

Series [6] has as its system Staphylococcus aureus. The series can be described thus: Antibacterial activity against Staphylococcus aureus C1947 assessed as inhibition of bacterial growth incubated for 24 to 48 hrs by microdilution broth method. The conditions noted are these: time 24-48 hrs. In kind it is functional, organism-based. The method in brief:
(§3)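 Clinical isolates kept at –70 °C and subcultured twice on Mueller-Hinton agar, using the second subculture. Broth microdilution in Mueller-Hinton broth at pH 7.4 with two-fold serial compound dilutions and DMSO ≤1% final. Inoculum was 10 μL of a 1.5 × 10⁸ CFU/mL suspension. Incubated at 36 °C ± 1 °C and read at 24 h and 48 h. MIC taken as 95% growth inhibition.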
For orientation: Dilution methods test growth across graded concentrations, often in twofold steps.

In series [7] the test system is Mycobacterium tuberculosis. The series can be described thus: Antimycobacterial activity against XDR clinical isolate Mycobacterium tuberculosis 234/2005 assessed as inhibition of mycobacterial growth measured after 14 to 21 days of incubation by Sulas semisynthetic medium based assay. It counts as functional. The settings on record: time 14-21 day. The method in brief: as §1

In series [8] the test system is HepG2. As to the kind of experiment: Cytotoxicity against human HepG2 cells incubated for 24 hrs by MTT assay. It counts as functional, cell-based. The settings on record: HepG2, 24 h. The method in brief:
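HepG2 cells in DMEM with 10% FBS, seeded at 15 × 10³ cells/well and attached overnight. Exposed for 24 h to serial dilutions prepared from DMSO stocks, final DMSO ≤1%. Then given fresh medium with 0.5 mg/mL MTT for 1 h at 37 °C. Formazan dissolved in DMSO and read at 570 nm. IC50 from 4-parameter nonlinear regression; three independent experiments in triplicate, mean ± SD.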

The test system of series [9] is Klebsiella pneumoniae. The series can be described thus: Antibacterial activity against ESBL positive Klebsiella pneumoniae C1914 assessed as inhibition of bacterial growth incubated for 24 to 48 hrs by microdilution broth method. The settings on record: time 24-48 hrs. It counts as functional, organism-based. In outline:
as §3

For series [10], the system named is Mycobacterium tuberculosis. As to the kind of experiment: Antimycobacterial activity against MDR clinical isolate Mycobacterium tuberculosis PRAHA 4 assessed as inhibition of mycobacterial growth measured after 14 to 21 days of incubation by Sulas semisynthetic medium based assay. The settings on record: time 14-21 day. In kind it is functional. The method in brief:
as §1

Series [11] concerns Mycobacterium tuberculosis. As to the kind of experiment: Antimycobacterial activity against XDR clinical isolate Mycobacterium tuberculosis 8666/2010 assessed as inhibition of mycobacterial growth measured after 14 to 21 days of incubation by Sulas semisynthetic medium based assay. In kind it is functional. The settings on record: time 14-21 day. In outline:
as §1

The subject of series [12] is Staphylococcus epidermidis. The series can be described thus: Antibacterial activity against Staphylococcus epidermidis C1936 assessed as inhibition of bacterial growth incubated for 24 to 48 hrs by microdilution broth method. In kind it is functional, organism-based. The conditions noted are these: time 24-48 hrs. In outline:
as §3

In series [13] the test system is Mycobacterium tuberculosis. The series can be described thus: Antimycobacterial activity against XDR clinical isolate Mycobacterium tuberculosis PRAHA 4 assessed as inhibition of mycobacterial growth measured after 14 to 21 days of incubation by Sulas semisynthetic medium based assay. It counts as functional. The conditions noted are these: time 14-21 day. The method in brief: as §1

Series [14] can be described thus: Intrinsic clearance in human liver microsomes at 3 uM incubated for 5 to 45 min in presence of NADPH by LC-MS analysis. It counts as ADME, Microsome. The settings on record: time 5-45 min, read-out: CLH. For orientation: Liver microsomes are vesicles of endoplasmic reticulum, rich in cytochrome P450 enzymes.
Series [15] concerns Enterococcus faecium. The series can be described thus: Antibacterial activity against vancomycin-resistant Enterococcus faecium assessed as inhibition of bacterial growth incubated for 24 to 48 hrs by microdilution broth method. It counts as functional, organism-based. The settings on record: time 24-48 hrs. The method in brief: as §2
In series [16] the test system is Mycobacterium tuberculosis. The series can be described thus: Antimycobacterial activity against XDR clinical isolate Mycobacterium tuberculosis 7357/1998 assessed as inhibition of mycobacterial growth measured after 14 to 21 days of incubation by Sulas semisynthetic medium based assay. It counts as functional. The settings on record: time 14-21 day. In outline:
as §1

The test system of series [17] is Mycobacterium tuberculosis. The series can be described thus: Antimycobacterial activity against MDR clinical isolate Mycobacterium tuberculosis 9449/2007 assessed as inhibition of mycobacterial growth measured after 14 to 21 days of incubation by Sulas semisynthetic medium based assay. In kind it is functional. The conditions noted are these: time 14-21 day. In outline:
as §1

The subject of series [18] is HepG2. As to the kind of experiment: Cytotoxicity against human HepG2 cells assessed as cell viability at 50 uM incubated for 72 hrs by MTT spectrophotometric analysis relative to control. It counts as functional. The conditions noted are these: read-out: Activity. The method in brief:
(§4)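 HepG2 or rat H9c2 cells in DMEM with FBS, seeded at 10,000 cells/well. Treated 24 h later for 72 h, with 0.1% DMSO vehicle and 1% Triton X-100 as controls. MTT added (3 mg/mL solution) for 2 h at 37 °C, then cells lysed in isopropanol/0.1 M HCl/5% Triton X-100. Read at 570 nm minus 690 nm. Viability expressed as % of vehicle; IC50 derived where reached. At least four independent experiments.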

Series [19] deals with HepG2. The series can be described thus: Cytotoxicity against human HepG2 cells assessed as cell viability incubated for 72 hrs by MTT spectrophotometric analysis. It counts as functional, cell-based. The settings on record: HepG2, 72 h. In outline: as §4
Series [20] deals with H9c2. As to the kind of experiment: Cytotoxicity against rat H9c2 cells assessed as cell viability at 50 uM incubated for 72 hrs by MTT spectrophotometric analysis relative to control. It counts as functional. The settings on record: read-out: Activity. The method in brief:
as §4

The test system of series [21] is Staphylococcus aureus. As to the kind of experiment: Antibacterial activity against Staphylococcus aureus C1947 assessed as inhibition of bacterial growth at 125 uM incubated for 24 to 48 hrs by microdilution broth method. It counts as functional, organism-based. The conditions noted are these: time 24-48 hrs.
In series [22] the test system is Staphylococcus epidermidis. As to the kind of experiment: Antibacterial activity against Staphylococcus epidermidis C1936 assessed as inhibition of bacterial growth at 125 uM incubated for 24 to 48 hrs by microdilution broth method. In kind it is functional, organism-based. The conditions noted are these: time 24-48 hrs.
Series [23] relates to Escherichia coli. The series can be described thus: Antibacterial activity against Escherichia coli A1235 assessed as inhibition of bacterial growth at 125 uM incubated for 24 to 48 hrs by microdilution broth method. In kind it is functional, organism-based. The settings on record: time 24-48 hrs.
For series [24], the system named is Pseudomonas aeruginosa. As to the kind of experiment: Antibacterial activity against multidrug-resistant Pseudomonas aeruginosa A1245 assessed as inhibition of bacterial growth at 125 uM incubated for 24 to 48 hrs by microdilution broth method. It counts as functional, organism-based. The settings on record: time 24-48 hrs.
The test system of series [25] is Staphylococcus aureus. As to the kind of experiment: Antibacterial activity against methicilin-resistant Staphylococcus aureus C1923 assessed as inhibition of bacterial growth at 125 uM incubated for 24 to 48 hrs by microdilution broth method. It counts as functional, organism-based. The conditions noted are these: time 24-48 hrs.
The subject of series [26] is Klebsiella pneumoniae. As to the kind of experiment: Antibacterial activity against ESBL negative Klebsiella pneumoniae C1950 assessed as inhibition of bacterial growth at 125 uM incubated for 24 to 48 hrs by microdilution broth method. In kind it is functional, organism-based. The conditions noted are these: time 24-48 hrs.

For orientation: MIC99 means an inhibitory concentration at the 99% level, which refers to growth in some studies and to a panel of isolates in others. What is called IC50 is the concentration needed to halve the response being measured. As to `c1ccc2cc(Cn3cnc4nc(N5CCOCC5)nc(NC5CCC5)c43)ccc2c1`, the MIC99 in series [1] stood at 4 µM (≈ 1.66 µg/mL); in series [2], 4 µM (≈ 1.66 µg/mL); in [3] it was 4 µM (≈ 1.66 µg/mL); in series [5], 8 µM (≈ 3.32 µg/mL); in series [7], 8 µM (≈ 3.32 µg/mL); in series [10] it was 4 µM (≈ 1.66 µg/mL). Besides, the MIC99 in [11] was 8 µM (≈ 3.32 µg/mL); in series [13] it was 8 µM (≈ 3.32 µg/mL); in [16], 8 µM (≈ 3.32 µg/mL); in series [17] it was 4 µM (≈ 1.66 µg/mL). Further, the outcome in [4] and in [9] was inactive. Besides, the result in [6], in [12] and in [15] was Active. In addition, the IC50 in series [8] is 33 µM. In addition, in series [14], the microsomal CLint at 3 µM amounted to 36.6 µL/min/mg.

Take `O=c1[nH]c(N2CCOCC2)nc2ncn(Cc3ccc4ccccc4c3)c12`: the viability at 50 µM in series [18] is 60.5%; in [20], 86%. In addition, the MIC99 in [1] came out at 64 µM (≈ 23.1 µg/mL); in series [2], 4 µM (≈ 1.45 µg/mL); in series [3], 32 µM (≈ 11.6 µg/mL); in [5], 64 µM (≈ 23.1 µg/mL); in [7], 32 µM (≈ 11.6 µg/mL); in [10] it was 16 µM (≈ 5.78 µg/mL). For the same compound, the MIC99 in series [11] amounted to 64 µM (≈ 23.1 µg/mL); in series [13], 32 µM (≈ 11.6 µg/mL); in [16], 64 µM (≈ 23.1 µg/mL); in series [17] it was 32 µM (≈ 11.6 µg/mL). Further, the half-maximal inhibitory concentration (IC50) in [19] is 59 µM; in series [8], greater than 125 µM. In addition, the result in series [4], in series [6], in series [9], in series [12] and in [15] was inactive. Besides, the microsomal CLint at 3 µM in [14] was 12.6 µL/min/mg.

Turning to `CCOc1nc(N2CCOCC2)nc2ncn(Cc3ccc4ccccc4c3)c12`, the results for the viability at 50 µM in [18] and in [20] were 23.5% and 94.8%, respectively. Besides, the result in [21], in series [4], in series [6], in series [9], in series [22] and in series [23] was inactive. Moreover, the result in [24], in series [25], in series [12], in series [15] and in series [26] was inactive. The IC50 in [19] stood at 33.1 µM; in series [8], 43.5 µM. The MIC99 in series [2] is 2 µM (≈ 0.779 µg/mL); in [5], 4 µM (≈ 1.56 µg/mL); in series [11] it was 2 µM (≈ 0.779 µg/mL); in series [17] it was 2 µM (≈ 0.779 µg/mL). The microsomal CLint at 3 µM in [14] stood at 24.4 µL/min/mg.

For the origin of these results see ChEMBL document CHEMBL5620421, “2,6-Disubstituted 7-(naphthalen-2-ylmethyl)-7H-purines as a new class of potent antitubercular agents inhibiting DprE1” (Eur J Med Chem, 2023).
